Measurements from ChEMBL document CHEMBL1166015, “Design, synthesis, and docking of highly hypolipidemic agents: Schizosaccharomyces pombe as a new model for evaluating alpha-asarone-based HMG-CoA reductase inhibitors” (Bioorg Med Chem, 2010).

Tests used:
[1] = test system: Mus musculus; test: Hypolipidemic activity in ICR mouse assessed as decrease in Tyloxapol-induced total cholesterol level at 50 mg/kg, ip administered 1 hr before Tyloxapol challenge and 22, 48 hrs after Tyloxapol challenge measured after 22 hrs relative to control; format: functional; parameters: scale not given: the % may be the effect or the level left; details: route oral, in the assay text read “po administered” for “ip administered”
How it was run: (§1)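 Male ICR mice (24–27 g), groups of six. Hyperlipidemia induced by ip Tyloxapol (Triton WR 1339) 400 mg/kg in water. Drug given at 5 mL/kg 1 h before and 22 and 48 h after injection; vehicle controls. Blood drawn 22 h post-injection by periorbital bleeding. Serum total cholesterol, HDL-C and triglycerides measured on an automatic analyzer; LDL-C by the Friedewald equation. Values are % of the Tyloxapol group, mean ± SE.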

[2] = test system: Mus musculus; test: Hypolipidemic activity in ICR mouse assessed as decrease in Tyloxapol-induced total cholesterol level at 100 mg/kg, ip administered 1 hr before Tyloxapol challenge and 22, 48 hrs after Tyloxapol challenge measured after 22 hrs relative to control; format: functional; parameters: scale not given: the % may be the effect or the level left; details: route oral, in the assay text read “po administered” for “ip administered”; how it was run: as §1
[3] = test system: Mus musculus; test: Hypolipidemic activity in ICR mouse assessed as decrease in Tyloxapol-induced LDL-cholesterol level at 50 mg/kg, ip administered 1 hr before Tyloxapol challenge and 22, 48 hrs after Tyloxapol challenge measured after 22 hrs relative to control; format: functional; parameters: scale not given: the % may be the effect or the level left; details: route oral, in the assay text read “po administered” for “ip administered”; how it was run: as §1
[4] = test system: Mus musculus; test: Hypolipidemic activity in ICR mouse assessed as decrease in Tyloxapol-induced LDL-cholesterol level at 100 mg/kg, ip administered 1 hr before Tyloxapol challenge and 22, 48 hrs after Tyloxapol challenge measured after 22 hrs relative to control; format: functional; parameters: scale not given: the % may be the effect or the level left; details: route oral, in the assay text read “po administered” for “ip administered”; how it was run: as §1
[5] = test system: Mus musculus; test: Hypolipidemic activity in ICR mouse assessed as decrease in Tyloxapol-induced HDL-cholesterol level at 50 mg/kg, ip administered 1 hr before Tyloxapol challenge and 22, 48 hrs after Tyloxapol challenge measured after 22 hrs relative to control; format: functional; parameters: scale not given: the % may be the effect or the level left; details: route oral, in the assay text read “po administered” for “ip administered”; how it was run: as §1
[6] = test system: Mus musculus; test: Hypolipidemic activity in ICR mouse assessed as decrease in Tyloxapol-induced HDL-cholesterol level at 100 mg/kg, ip administered 1 hr before Tyloxapol challenge and 22, 48 hrs after Tyloxapol challenge measured after 22 hrs relative to control; format: functional; parameters: scale not given: the % may be the effect or the level left; details: route intraperitoneal; how it was run: as §1
[7] = test system: Mus musculus; test: Hypolipidemic activity in ICR mouse assessed as decrease in Tyloxapol-induced triglyceride level at 50 mg/kg, ip administered 1 hr before Tyloxapol challenge and 22, 48 hrs after Tyloxapol challenge measured after 22 hrs relative to control; format: functional; parameters: scale not given: the % may be the effect or the level left; details: route intraperitoneal; how it was run: as §1
[8] = test system: Mus musculus; test: Hypolipidemic activity in ICR mouse assessed as decrease in Tyloxapol-induced triglyceride level at 100 mg/kg, ip administered 1 hr before Tyloxapol challenge and 22, 48 hrs after Tyloxapol challenge measured after 22 hrs relative to control; format: functional; parameters: scale not given: the % may be the effect or the level left; details: route intraperitoneal; how it was run: as §1
[9] = test system: Mus musculus; test: Hypolipidemic activity in high cholesterol diet fed ICR mouse assessed as reduction of total cholesterol level at 50 mg/kg, ip after 12 hrs of last cholesterol challenge relative to control; format: functional; parameters: scale not given: the % may be the effect or the level left; details: route intraperitoneal
How it was run: (§2)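 Male ICR mice (24–27 g), six per group, were fed a high-cholesterol diet ad libitum for 6 days (1.0% cholesterol, 0.5% sodium cholate, 5% butter, 30% sucrose, 10% casein, 53.5% chow). Basal-diet mice served as controls. Dosing was 5 mL/kg and solutions were made fresh. Mice were fasted 12 h before sacrifice and bled periorbitally. Serum TC, HDL-C and TG were read on an analyzer, with LDL-C by Friedewald.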

[10] = test system: Mus musculus; test: Hypolipidemic activity in high cholesterol diet fed ICR mouse assessed as reduction of total cholesterol level at 100 mg/kg/day, ip after 12 hrs of last cholesterol challenge relative to control; format: functional; parameters: scale not given: the % may be the effect or the level left; details: route intraperitoneal; how it was run: as §2
[11] = biological target: T1, 3-hydroxy-3-methylglutaryl-coenzyme A reductase (Schizosaccharomyces pombe 972h-, UniProt Q10283); test: Inhibition of Schizosaccharomyces pombe HMG-CoA reductase by spectrophotometry; details: read-out: IC50
T1 sequence (Q10283 whole entry): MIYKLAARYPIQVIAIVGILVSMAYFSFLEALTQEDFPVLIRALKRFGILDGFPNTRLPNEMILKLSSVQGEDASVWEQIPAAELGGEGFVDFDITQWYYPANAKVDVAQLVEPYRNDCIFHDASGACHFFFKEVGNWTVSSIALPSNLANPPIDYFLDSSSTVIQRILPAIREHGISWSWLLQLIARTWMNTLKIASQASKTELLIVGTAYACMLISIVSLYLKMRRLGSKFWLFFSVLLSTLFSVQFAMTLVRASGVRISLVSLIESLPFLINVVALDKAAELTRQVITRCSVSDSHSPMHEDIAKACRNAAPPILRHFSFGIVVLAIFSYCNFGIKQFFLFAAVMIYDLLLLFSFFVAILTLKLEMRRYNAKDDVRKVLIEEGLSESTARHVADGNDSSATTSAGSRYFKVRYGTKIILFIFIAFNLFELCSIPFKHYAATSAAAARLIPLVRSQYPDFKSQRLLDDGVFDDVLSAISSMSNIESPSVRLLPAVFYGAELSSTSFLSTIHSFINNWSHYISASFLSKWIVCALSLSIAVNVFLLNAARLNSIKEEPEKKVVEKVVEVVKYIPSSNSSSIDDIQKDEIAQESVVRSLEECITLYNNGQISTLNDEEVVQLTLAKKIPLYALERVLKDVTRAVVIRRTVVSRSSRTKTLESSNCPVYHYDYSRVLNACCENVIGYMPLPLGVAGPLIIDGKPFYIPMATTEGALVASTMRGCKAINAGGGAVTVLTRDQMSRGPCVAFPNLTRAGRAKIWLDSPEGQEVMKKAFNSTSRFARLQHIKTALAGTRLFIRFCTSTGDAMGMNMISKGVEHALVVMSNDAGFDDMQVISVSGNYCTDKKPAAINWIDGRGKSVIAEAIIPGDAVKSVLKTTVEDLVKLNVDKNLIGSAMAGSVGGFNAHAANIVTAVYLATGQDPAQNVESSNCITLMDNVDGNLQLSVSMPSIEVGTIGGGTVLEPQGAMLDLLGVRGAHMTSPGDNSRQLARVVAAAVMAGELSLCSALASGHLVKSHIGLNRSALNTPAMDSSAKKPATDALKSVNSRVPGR
How it was run: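 Membrane HMGR partially purified from S. pombe 972 h (YPD, 28 °C, 48 h) via centrifugation, Triton X-100 solubilization, 65 °C heat step, ammonium sulfate and calcium phosphate gel. Enzyme activated 37 °C 30 min, pre-incubated with compound (DMSO stocks 1–5 mM) 30 min at 37 °C. Assay: 200 µg enzyme, 0.13 mM HMG-CoA, 50 mM Tris-HCl pH 7.5; started with 0.13 mM NADPH; A340 decrease over 2 min; triplicate; IC50 derived.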

[12] = test system: Mus musculus; test: Hypolipidemic activity in high cholesterol diet fed ICR mouse assessed as reduction of triglyceride level at 50 mg/kg/day, po after 12 hrs of last cholesterol challenge relative to control; parameters: scale not given: the % may be the effect or the level left
[13] = test system: Mus musculus; test: Hypolipidemic activity in high cholesterol diet fed ICR mouse assessed as reduction of triglyceride level at 100 mg/kg/day, po after 12 hrs of last cholesterol challenge relative to control; parameters: scale not given: the % may be the effect or the level left
[14] = test system: Mus musculus; test: Hypolipidemic activity in high cholesterol diet fed ICR mouse assessed as reduction of LDL cholesterol level at 50 mg/kg/day, po after 12 hrs of last cholesterol challenge relative to control; parameters: scale not given: the % may be the effect or the level left
[15] = test system: Mus musculus; test: Hypolipidemic activity in high cholesterol diet fed ICR mouse assessed as reduction of HDL cholesterol level at 50 mg/kg/day, po after 12 hrs of last cholesterol challenge relative to control; parameters: scale not given: the % may be the effect or the level left
[16] = test system: Mus musculus; test: Hypolipidemic activity in high cholesterol diet fed ICR mouse assessed as reduction of LDL cholesterol level at 100 mg/kg/day, po after 12 hrs of last cholesterol challenge relative to control; parameters: scale not given: the % may be the effect or the level left
[17] = test system: Mus musculus; test: Hypolipidemic activity in high cholesterol diet fed ICR mouse assessed as reduction of HDL cholesterol level at 100 mg/kg/day, po after 12 hrs of last cholesterol challenge relative to control; parameters: scale not given: the % may be the effect or the level left

IC50 [11]: 92.9 µM
Structure (SMILES): CCCc1cc(OC)c(OCC(=O)OC)cc1N
Activity [1]: -69.1%
Activity [2]: -59.67%
Activity [3]: -24.22%
Activity [4]: -37.31%
Activity [5]: -11.21%
Activity [6]: -26.23%
Activity [7]: -15.45%
Activity [8]: -22.14%
Activity [9]: -41.4%
Activity [10]: -49.47%
Activity [12]: -12.22%
Activity [13]: -24.98%
Activity [14]: -41.1%
Activity [15]: -36.04%
Activity [16]: -31.54%
Activity [17]: -39.58%
